From ChEMBL document CHEMBL1130227, “(S)-homo-AMPA, a specific agonist at the mGlu6 subtype of metabotropic glutamic acid receptors” (J Med Chem, 1997) come the findings set out here.

Experiment [1] deals with Metabotropic glutamate receptor 6 (Rattus norvegicus, UniProt P35349). The experiment in a line: Effect on Metabotropic glutamate receptor 6. The essentials: (§1)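 Stably transfected CHO cells (mGlu3, mGlu4a or mGlu6) incubated 10 min in PBS with ligand, 10 μM forskolin and 1 mM IBMX. cAMP measured by RIA; agonism taken as percent decrease of forskolin-induced cAMP versus control. For antagonism, 20 min preincubation with ligand in PBS/1 mM IBMX, then 10 min with ligand plus 30 μM (S)-Glu, forskolin and IBMX. EC50 ± SEM from at least two independent experiments in triplicate.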

Experiment [2] concerns the target Metabotropic glutamate receptor 4 (Rattus norvegicus, UniProt P31423). Put plainly: Effect on Metabotropic glutamate receptor 4. The essentials:
as §1

The target in experiment [3] is Metabotropic glutamate receptor 1 (Rattus norvegicus, UniProt P23385). Put plainly: Effect on Metabotropic glutamate receptor 1. In short, it runs like this: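 CHO cells stably expressing mGlu1a, plated two days before assay and labelled with [3H]inositol (2 μCi/mL) for 24 h. Ligand given in PBS–LiCl for 20 min; read-out is 3H mono-, bis- and tris-inositol phosphates separated by ion exchange, expressed as fold increase over control. For antagonism, a 20 min ligand preincubation was followed by ligand plus 30 μM (S)-Glu. At least two experiments, each in triplicate.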

For experiment [4], the target named is Metabotropic glutamate receptor 2 (Rattus norvegicus, UniProt P31421). The experiment in a line: Effect on Metabotropic glutamate receptor 2. In short, it runs like this:
(§2)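 Stably transfected CHO cells grown in DMEM with 2 mM glutamine, 1% proline and 10% dialyzed FCS, at 37 °C in 5% CO2. Cells seeded 2 days before assay. Ligand tested at 1 mM, both alone and with 30 μM (S)-Glu. Each experiment run at least twice in triplicate.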

Experiment [5] concerns the target Metabotropic glutamate receptor 5 (Rattus norvegicus, UniProt P31424). Put plainly: Effect on Metabotropic glutamate receptor 5. In short, it runs like this: as §2
For experiment [6], the target named is Metabotropic glutamate receptor 7 (Rattus norvegicus, UniProt P35400). The experiment in a line: Effect on Metabotropic glutamate receptor 7. The essentials: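 mGlu7-expressing CHO cells run in the forskolin (10 μM)/IBMX (1 mM) cAMP assay for 10 min, with cAMP measured by RIA as percent inhibition. Test ligand at 10 mM. For antagonism, 20 min preincubation, then ligand plus 1 mM (S)-AP4 as the agonist. Run at least twice in triplicate.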
Sequence of Metabotropic glutamate receptor 7 (P35400 whole entry): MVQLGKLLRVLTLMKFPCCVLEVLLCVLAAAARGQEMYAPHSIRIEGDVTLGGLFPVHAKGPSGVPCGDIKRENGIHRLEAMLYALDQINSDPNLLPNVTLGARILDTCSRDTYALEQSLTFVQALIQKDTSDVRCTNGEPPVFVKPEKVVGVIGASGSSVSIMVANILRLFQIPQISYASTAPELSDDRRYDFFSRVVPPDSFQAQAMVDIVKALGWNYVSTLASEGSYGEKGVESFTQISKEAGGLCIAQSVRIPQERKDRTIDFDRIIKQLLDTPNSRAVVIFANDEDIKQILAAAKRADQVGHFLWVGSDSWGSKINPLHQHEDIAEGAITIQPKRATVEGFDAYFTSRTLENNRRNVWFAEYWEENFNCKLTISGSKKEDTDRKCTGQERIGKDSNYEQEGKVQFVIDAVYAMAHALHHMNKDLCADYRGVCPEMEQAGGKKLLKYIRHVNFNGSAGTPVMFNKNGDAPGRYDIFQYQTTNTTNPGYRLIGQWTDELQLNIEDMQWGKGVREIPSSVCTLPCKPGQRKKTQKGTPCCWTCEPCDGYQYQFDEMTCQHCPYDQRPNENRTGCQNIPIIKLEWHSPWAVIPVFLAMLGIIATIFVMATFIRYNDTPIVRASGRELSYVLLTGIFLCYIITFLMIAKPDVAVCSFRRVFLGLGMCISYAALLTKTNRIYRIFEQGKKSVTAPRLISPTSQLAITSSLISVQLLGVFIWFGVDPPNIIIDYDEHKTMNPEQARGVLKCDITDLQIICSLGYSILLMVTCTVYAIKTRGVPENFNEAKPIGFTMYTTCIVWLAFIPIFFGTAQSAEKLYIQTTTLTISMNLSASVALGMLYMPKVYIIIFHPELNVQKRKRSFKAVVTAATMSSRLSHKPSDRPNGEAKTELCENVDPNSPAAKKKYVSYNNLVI

Experiment [7] has as its target Metabotropic glutamate receptor 3 (Rattus norvegicus, UniProt P31422). Put plainly: Effect on Metabotropic glutamate receptor 3. In short, it runs like this: as §1
In another experiment the target is Glutamate NMDA receptor. Put plainly: Inhibitory activity against N-methyl-D-aspartate glutamate receptor. The class given is protein-complex assay.

Sequence of Metabotropic glutamate receptor 4 (P31423 whole entry): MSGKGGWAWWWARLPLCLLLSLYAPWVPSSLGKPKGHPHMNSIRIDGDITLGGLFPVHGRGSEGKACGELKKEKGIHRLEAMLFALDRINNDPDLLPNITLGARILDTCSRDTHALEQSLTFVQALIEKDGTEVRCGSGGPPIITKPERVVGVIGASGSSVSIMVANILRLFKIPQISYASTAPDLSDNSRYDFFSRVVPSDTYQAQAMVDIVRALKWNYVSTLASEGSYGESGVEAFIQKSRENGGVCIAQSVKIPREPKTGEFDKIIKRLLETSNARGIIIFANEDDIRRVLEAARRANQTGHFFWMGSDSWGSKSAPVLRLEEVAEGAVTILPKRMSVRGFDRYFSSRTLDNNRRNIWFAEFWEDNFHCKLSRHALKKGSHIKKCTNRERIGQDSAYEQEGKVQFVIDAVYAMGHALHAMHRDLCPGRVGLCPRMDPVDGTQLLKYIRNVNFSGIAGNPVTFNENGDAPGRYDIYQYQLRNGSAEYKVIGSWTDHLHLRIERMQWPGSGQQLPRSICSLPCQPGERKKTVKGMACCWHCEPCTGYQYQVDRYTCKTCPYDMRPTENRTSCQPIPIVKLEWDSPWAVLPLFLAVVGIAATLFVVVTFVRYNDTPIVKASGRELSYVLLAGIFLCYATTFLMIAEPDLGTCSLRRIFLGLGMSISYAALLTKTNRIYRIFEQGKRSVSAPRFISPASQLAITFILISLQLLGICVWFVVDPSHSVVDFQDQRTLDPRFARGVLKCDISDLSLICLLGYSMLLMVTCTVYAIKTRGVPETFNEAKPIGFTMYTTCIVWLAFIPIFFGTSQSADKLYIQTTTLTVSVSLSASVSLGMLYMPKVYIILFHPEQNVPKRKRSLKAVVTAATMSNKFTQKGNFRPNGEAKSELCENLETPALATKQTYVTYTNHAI
Sequence of Metabotropic glutamate receptor 2 (P31421 whole entry): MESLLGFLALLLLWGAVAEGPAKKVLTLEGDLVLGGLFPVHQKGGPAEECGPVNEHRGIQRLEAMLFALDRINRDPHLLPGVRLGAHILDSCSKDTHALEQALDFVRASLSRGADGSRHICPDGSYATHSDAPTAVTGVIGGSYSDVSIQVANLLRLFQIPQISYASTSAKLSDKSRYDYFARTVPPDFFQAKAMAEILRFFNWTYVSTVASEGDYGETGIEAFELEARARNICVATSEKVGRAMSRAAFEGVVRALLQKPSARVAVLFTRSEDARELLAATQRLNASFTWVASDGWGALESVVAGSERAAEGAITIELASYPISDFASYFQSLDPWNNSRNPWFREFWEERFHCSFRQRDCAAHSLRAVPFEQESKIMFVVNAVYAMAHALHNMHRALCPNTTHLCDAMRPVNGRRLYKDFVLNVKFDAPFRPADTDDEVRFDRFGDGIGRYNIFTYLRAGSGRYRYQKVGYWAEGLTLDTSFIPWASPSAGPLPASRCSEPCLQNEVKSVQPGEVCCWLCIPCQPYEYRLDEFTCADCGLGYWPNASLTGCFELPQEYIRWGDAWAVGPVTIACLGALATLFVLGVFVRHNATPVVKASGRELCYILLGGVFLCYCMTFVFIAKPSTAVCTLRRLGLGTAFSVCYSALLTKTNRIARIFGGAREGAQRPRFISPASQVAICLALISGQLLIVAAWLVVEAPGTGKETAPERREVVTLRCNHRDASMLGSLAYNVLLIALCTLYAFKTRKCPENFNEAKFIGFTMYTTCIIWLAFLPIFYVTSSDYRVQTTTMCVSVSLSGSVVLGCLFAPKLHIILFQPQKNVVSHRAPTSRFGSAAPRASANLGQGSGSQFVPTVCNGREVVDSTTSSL
Sequence of Metabotropic glutamate receptor 3 (P31422 whole entry): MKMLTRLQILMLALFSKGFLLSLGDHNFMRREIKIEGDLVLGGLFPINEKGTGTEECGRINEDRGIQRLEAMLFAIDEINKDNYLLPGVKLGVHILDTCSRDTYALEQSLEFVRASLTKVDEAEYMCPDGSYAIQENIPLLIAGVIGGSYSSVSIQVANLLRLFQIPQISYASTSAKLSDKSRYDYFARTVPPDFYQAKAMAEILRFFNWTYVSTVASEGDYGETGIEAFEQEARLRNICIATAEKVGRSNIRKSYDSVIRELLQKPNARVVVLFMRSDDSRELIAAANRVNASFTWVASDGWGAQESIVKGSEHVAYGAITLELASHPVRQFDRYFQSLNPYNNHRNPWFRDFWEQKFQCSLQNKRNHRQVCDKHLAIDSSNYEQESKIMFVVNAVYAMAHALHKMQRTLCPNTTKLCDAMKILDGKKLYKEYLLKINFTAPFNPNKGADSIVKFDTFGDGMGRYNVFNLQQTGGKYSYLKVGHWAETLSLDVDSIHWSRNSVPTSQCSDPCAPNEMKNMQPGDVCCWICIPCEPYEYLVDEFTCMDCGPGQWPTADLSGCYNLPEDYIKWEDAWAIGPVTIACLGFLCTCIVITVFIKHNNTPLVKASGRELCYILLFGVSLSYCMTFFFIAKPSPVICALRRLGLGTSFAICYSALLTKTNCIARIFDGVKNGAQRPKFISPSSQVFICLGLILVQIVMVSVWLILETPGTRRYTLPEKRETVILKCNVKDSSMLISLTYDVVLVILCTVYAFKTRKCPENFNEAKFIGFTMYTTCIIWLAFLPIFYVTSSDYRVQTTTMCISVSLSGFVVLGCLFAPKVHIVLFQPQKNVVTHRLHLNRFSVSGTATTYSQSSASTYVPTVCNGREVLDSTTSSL
Sequence of Metabotropic glutamate receptor 5 (P31424 whole entry): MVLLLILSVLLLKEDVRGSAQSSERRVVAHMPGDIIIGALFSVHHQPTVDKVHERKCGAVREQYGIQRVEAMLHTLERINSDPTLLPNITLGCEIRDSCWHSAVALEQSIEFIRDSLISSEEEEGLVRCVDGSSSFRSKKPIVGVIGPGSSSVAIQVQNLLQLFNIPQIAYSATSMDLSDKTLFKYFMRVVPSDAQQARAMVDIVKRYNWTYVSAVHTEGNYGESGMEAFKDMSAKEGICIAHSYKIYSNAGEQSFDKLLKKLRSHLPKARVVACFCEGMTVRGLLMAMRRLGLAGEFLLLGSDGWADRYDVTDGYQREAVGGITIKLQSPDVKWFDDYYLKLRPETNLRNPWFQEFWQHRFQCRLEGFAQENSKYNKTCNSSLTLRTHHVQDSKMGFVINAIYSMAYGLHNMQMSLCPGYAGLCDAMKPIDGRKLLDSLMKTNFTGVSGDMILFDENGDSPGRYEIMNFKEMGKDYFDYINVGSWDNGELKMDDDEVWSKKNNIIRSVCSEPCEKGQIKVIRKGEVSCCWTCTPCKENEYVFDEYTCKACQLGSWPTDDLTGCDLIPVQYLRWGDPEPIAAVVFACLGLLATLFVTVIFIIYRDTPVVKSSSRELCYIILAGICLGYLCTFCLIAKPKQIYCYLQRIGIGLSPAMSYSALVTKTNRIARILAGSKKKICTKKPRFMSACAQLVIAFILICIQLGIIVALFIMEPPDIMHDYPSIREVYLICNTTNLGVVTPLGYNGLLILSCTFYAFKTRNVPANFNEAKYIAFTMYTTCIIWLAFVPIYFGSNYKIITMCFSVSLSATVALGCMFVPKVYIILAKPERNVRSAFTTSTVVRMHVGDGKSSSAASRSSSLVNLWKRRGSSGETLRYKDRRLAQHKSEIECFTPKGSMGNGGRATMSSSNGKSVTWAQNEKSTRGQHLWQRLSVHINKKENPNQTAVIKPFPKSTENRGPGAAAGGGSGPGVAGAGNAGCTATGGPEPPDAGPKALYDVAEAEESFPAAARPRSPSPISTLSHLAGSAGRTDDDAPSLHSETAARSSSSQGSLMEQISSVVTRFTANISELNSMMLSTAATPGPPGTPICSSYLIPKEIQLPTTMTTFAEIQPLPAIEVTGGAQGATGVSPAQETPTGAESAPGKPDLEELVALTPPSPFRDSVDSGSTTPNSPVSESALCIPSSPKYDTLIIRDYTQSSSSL

`Cc1onc(O)c1CCC(N)C(=O)O` (stereo not given): the EC50 (as a rule, the midpoint of the concentration-response curve) was 82 µM in experiment [1], > 3000 µM in experiment [2], > 1000 µM in experiment [3] and > 1000 µM in experiment [4].

For the molecule `N[C@H](CCCC(=O)O)C(=O)O`, the concentration giving a half-maximal response (EC50) in experiment [1], in experiment [3] and in experiment [4] was > 1000 µM throughout.

Turning to `Cc1o[nH]c(=O)c1CC[C@@H](N)C(=O)O`, the 50% effective concentration (EC50) in experiment [5] is > 1000 µM; in experiment [6] it was > 5000 µM; in experiment [1] it was > 1000 µM; in experiment [2] it was > 1000 µM; in experiment [7], > 1000 µM; in experiment [3] it was > 1000 µM. Also, the EC50 in experiment [4] is > 1000 µM. In addition, the IC50 (in general, the midpoint of a concentration-inhibition curve) at Glutamate NMDA receptor was determined as 131 µM.

Turning to `Cc1onc(O)c1CC[C@H](N)C(=O)O`, the EC50 was > 1000 µM in experiment [5]; > 5000 µM in experiment [6]; 58 µM in experiment [1]; > 1000 µM in experiment [2]; > 1000 µM in experiment [7]; > 1000 µM in experiment [3]. Moreover, the concentration giving a half-maximal response (EC50) in experiment [4] is > 1000 µM.

Turning to `N[C@@H](CCP(=O)(O)O)C(=O)O`, the EC50 in experiment [5] is > 1000 µM; in experiment [6], 252 µM; in experiment [1], 0.57 µM; in experiment [2], 0.91 µM; in experiment [3], 1000 µM; in experiment [4] it was 1000 µM.

For `N[C@@H](CCCC(=O)O)C(=O)O` [(S)-2-AMINOADIPIC ACID], the EC50 in experiment [1] is 140 µM; in experiment [2] it was > 3000 µM; in experiment [3], > 1000 µM; in experiment [4], 35 µM.

For the molecule `N[C@H](CCC(=O)O)C(=O)O` [D-GLUTAMATE], the concentration for a half-maximal effect (EC50) in experiment [6] is 5400 µM; in experiment [2], 12 µM; in experiment [7] it was 9 µM.
